pEC50: −log10 of the molar value. Where a SMILES comes first, the peptide text is derived from it.
These compounds were tested against T1, C5a anaphylatoxin chemotactic receptor 1 (Homo sapiens, UniProt P21730) (assay: Release of beta-glucuronidase from human polymorphonuclear leukocytes(PMN)).
T1 sequence (P21730 whole entry): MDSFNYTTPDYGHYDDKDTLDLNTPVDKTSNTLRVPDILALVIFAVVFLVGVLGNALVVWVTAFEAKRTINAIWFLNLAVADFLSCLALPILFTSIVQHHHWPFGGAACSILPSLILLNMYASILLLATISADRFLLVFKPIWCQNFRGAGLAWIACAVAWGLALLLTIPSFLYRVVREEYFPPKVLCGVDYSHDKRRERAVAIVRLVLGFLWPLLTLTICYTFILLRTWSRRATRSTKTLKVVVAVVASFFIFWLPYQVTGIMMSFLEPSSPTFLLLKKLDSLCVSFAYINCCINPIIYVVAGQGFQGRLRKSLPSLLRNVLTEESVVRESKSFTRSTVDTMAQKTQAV
Type: functional
Procedure, shortened: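 Human PMNs pretreated with cytochalasin B (5 μg/mL, 10 min, 37 °C). 10^6 cells incubated with stimulant 60 min at 37 °C, then centrifuged. Supernatant reacted with 0.01 M p-nitrophenyl β-D-glucuronide in 0.1 M sodium acetate pH 4 for 18 h, in triplicate. Stopped with 0.4 M glycine pH 10. EC50 from dose-response.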

Compound	pEC50
CSCC[C@H](NC(=O)[C@H](CC(=O)O)NC(=O)[C@H](CCCCN)NC(=O)[C@H](Cc1ccccc1)NC(=O)[C@H](CO)NC(=O)[C@@H](N)Cc1ccc(O)cc1)C(=O)N[C@@H](CCC(N)=O)C(=O)N[C@@H](CC(C)C)C(=O)N1CCC[C@H]1C(=O)N[C@@H](CCCNC(=N)N)C(=O)O	< 3.00
CSCC[C@H](NC(=O)[C@H](CC(=O)O)NC(=O)[C@H](CCCCN)NC(=O)[C@H](Cc1ccccc1)NC(=O)[C@H](CO)NC(=O)[C@@H](N)Cc1ccc(O)cc1)C(=O)N1CCC[C@H]1C(=O)N[C@@H](C)C(=O)NCC(=O)N[C@@H](CCCNC(=N)N)C(=O)O	3.17
CC(C)C[C@H](NC(=O)[C@@H]1CCCN1C(=O)[C@H](C)NC(=O)[C@H](CC(=O)O)NC(=O)[C@H](CCCCN)NC(=O)[C@H](Cc1ccccc1)NC(=O)[C@H](CO)NC(=O)[C@@H](N)Cc1ccc(O)cc1)C(=O)NCC(=O)N[C@@H](CCCNC(=N)N)C(=O)O	3.68
CSCC[C@H](NC(=O)[C@H](CC(=O)O)NC(=O)[C@H](CCCCN)NC(=O)[C@H](Cc1ccccc1)NC(=O)[C@H](CO)NC(=O)[C@@H](N)Cc1ccc(O)cc1)C(=O)N1CCC[C@H]1C(=O)N[C@@H](CC(C)C)C(=O)NCC(=O)N[C@@H](CCCNC(=N)N)C(=O)O	4.10
CC(C)C[C@H](NC(=O)[C@@H]1CCCN1C(=O)[C@H](CS)NC(=O)[C@H](CC(=O)O)NC(=O)[C@H](CCCCN)NC(=O)[C@H](Cc1ccccc1)NC(=O)[C@H](CO)NC(=O)[C@@H](N)Cc1ccc(O)cc1)C(=O)N[C@@H](CS)C(=O)N[C@@H](CCCNC(=N)N)C(=O)O (H-YSFKDCPLCR-OH)	< 3.00
H-ISHKDMQLGR-OH	7.91
H-YSFKDCPLGR-OH	< 3.00
H-YSFKDMQLGR-OH	3.28
H-YSFKDMQPGR-OH	4.38
H-YSFKGLLLGR-OH	4.56
H-YSFKGMLLGR-OH	4.15

From ChEMBL document CHEMBL1128551, “Decapeptide agonists of human C5a: the relationship between conformation and neutrophil response” (J Med Chem, 1995)
